Assay outcomes from PubChem BioAssay.
Rin1-Abl PPI inh = blocks binding of human Rin1 to Abl; P00519+Q13671; TR-FRET Rin1/Abl binding, biochemical; inhibition, % at 7.35 µM; actives 0.4% (n = 360,000); in the data active means inhibition above about 5%, passing the limit was not always enough
Target sequence (P00519 whole entry, looked up): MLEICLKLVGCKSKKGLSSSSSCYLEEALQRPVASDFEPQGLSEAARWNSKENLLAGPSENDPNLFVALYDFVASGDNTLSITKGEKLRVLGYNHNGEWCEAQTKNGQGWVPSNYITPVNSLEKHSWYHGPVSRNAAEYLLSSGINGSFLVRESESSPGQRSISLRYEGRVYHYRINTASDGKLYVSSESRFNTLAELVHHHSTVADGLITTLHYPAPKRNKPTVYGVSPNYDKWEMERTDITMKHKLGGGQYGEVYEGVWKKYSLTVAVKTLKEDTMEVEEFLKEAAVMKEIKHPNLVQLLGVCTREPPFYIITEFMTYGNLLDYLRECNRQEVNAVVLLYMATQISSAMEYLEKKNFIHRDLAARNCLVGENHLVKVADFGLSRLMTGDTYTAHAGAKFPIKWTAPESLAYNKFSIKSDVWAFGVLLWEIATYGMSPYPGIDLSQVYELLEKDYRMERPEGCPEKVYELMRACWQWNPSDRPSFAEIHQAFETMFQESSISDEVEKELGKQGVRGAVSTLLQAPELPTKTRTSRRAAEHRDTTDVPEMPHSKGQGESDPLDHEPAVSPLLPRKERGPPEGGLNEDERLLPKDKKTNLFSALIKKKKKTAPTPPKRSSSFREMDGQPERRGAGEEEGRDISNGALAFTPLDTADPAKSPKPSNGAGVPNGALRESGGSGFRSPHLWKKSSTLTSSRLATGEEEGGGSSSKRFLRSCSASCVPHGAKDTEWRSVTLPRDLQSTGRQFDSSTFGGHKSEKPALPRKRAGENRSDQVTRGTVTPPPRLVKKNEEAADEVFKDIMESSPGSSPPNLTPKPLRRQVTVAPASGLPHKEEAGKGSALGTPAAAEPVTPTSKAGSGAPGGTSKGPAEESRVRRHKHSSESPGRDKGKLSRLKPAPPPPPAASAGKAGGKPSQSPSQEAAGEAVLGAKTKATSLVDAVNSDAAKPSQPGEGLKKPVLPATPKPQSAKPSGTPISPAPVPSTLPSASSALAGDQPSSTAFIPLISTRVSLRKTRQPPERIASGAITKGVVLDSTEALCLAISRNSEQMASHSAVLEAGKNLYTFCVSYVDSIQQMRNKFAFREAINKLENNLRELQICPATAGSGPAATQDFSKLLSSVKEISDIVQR
Target sequence (Q13671 whole entry, looked up): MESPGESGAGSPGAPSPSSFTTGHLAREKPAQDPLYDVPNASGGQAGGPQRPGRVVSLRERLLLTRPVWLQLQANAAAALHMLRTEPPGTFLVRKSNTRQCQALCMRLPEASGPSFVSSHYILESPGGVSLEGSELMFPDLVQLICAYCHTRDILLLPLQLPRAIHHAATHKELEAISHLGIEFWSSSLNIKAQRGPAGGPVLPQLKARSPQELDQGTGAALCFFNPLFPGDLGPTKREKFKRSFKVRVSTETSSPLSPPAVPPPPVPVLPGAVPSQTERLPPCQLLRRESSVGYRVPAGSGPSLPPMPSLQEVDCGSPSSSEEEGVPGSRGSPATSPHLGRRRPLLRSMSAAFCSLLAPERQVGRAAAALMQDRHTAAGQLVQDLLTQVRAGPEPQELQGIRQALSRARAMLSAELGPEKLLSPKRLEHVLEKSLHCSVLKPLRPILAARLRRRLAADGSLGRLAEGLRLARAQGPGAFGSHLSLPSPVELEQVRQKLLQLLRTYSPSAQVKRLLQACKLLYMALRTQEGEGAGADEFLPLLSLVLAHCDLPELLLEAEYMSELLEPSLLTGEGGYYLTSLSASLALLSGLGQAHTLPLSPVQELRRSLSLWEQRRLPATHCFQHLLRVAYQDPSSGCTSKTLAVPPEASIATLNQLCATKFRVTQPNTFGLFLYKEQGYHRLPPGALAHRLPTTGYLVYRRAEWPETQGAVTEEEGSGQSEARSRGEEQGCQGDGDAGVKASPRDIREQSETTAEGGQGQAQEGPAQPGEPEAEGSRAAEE
SUMO HTRF inh = blocks human SUMOylation mediated by UBC9 | P63279 | HTRF SUMOylation assay, SAE1/SAE2 + UBC9, in vitro | inhibition, % at 35 µM | actives 0.36% (n = 290,000) | AID 2006; in the data active means inhibition above about 50%, passing the limit was not always enough
PAD4 inh = blocks human protein arginine deiminase 4; Q9UM07; recombinant PAD4, RCA probe fluorescence polarization; inhibition, % at 6.36 µM; actives 0.41% (n = 330,000);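 active means percent inhibition above a cutoff equal to the mean of all tested compounds plus 3 SD, cut at about 15% in these data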;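 further: 0% = PAD4 with RCA probe and DMSO and 100% = probe without PAD4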
GSTO1 inh = counter-screen for RBBP9 inhibitors: inhibitors of human GSTO1 | P78417 | recombinant GSTO1, activity-based probe fluorescence polarization | inhibition, % at 5.96 µM | actives 1.1% (n = 300,000) | AID 1974;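 active means inhibition above the campaign mean inhibition plus 3 SD, cut at about 35% in these data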;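 further: 0% = GSTO1-1 with DMSO and 100% = wells lacking GSTO1-1 enzyme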
Apaf1 inhib = inhibitors of human Apaf-1 apoptosome. inhibition, % at 20 µM. reconstituted apoptosome caspase-3 activity, DEVD-Rh110 fluorescence. O14727. actives 0.71% (n = 330,000); active means inhibition of at least 40% at 20 µM;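 further: plate controls were DMSO wells for no effect and DEVD-CHO caspase inhibitor wells for full effect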
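Material: cell-free apoptosome with Apaf-1, procaspase-3 and caspase-9; Buffer or medium: Hepes pH 7.5 with detergent and BSA; Reagent: cytochrome c trigger plus (Z-DEVD)2-Rh110 caspase-3 substrate; Times: compound with Apaf-1, dATP, procaspase-3 30 min, then 50 min reaction, room temperature; Technique: Rh110 fluorescence intensity.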
UBC13 polyUb = human UBC13 polyubiquitination inhibition. P61088. UBC13 polyubiquitin chain formation, TR-FRET. inhibition, % at 20 µM. actives 0.47% (n = 330,000); in the data active means inhibition above about 45%, passing the limit was not always enough
GSTO1 confirm = GSTO1 (human) inhibition, confirmation; inhibition, % at 5.96 µM; recombinant GSTO1, probe fluorescence polarization; actives 54% (n = 2,400); shares compounds with GSTO1 inh; AID 2176;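 active means inhibition above the primary screen's cutoff, its mean inhibition plus 3 SD, cut at about 35% in these data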;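 further: loss of polarization as inhibitors block binding of rhodamine sulfonate ester activity probe; 0% = GSTO1 with DMSO and 100% = wells lacking GSTO1 enzyme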
* hit, by the source's call. Only some compounds are listed: those with a hit (about 2.2% of all), similar ones and a draw of the others.

What do the screens show for `Cc1ccc(Nc2nc(-c3sc(C)nc3C)cs2)cc1`?
Rin1-Abl PPI inh: 1.7; SUMO HTRF inh: -17.2; PAD4 inh: 0.9; GSTO1 inh: 7.5; Apaf1 inhib: 16.3; UBC13 polyUb: 0.8

How did Cc1ccc2[nH]c(CNC(=O)c3ccccc3F)cc2c1 do in these assays?
Rin1-Abl PPI inh: -0.4; SUMO HTRF inh: 4.9; PAD4 inh: -0.2; GSTO1 inh: -3.2; Apaf1 inhib: 12.1; UBC13 polyUb: -6.2

What do the screens show for `CC1=C(C(=O)OCc2ccccc2)C(c2ccccc2OS(=O)(=O)c2ccccc2[N+](=O)[O-])NC(=O)N1CCCC(=O)O` (centres undefined)?
PAD4 inh: 0.8; GSTO1 inh: 58.3*; Apaf1 inhib: 24.0; UBC13 polyUb: -33.6; GSTO1 confirm: 63.4*

Results for CCOc1ccc(S(=O)(=O)NCc2ccncc2)cc1NC(=O)c1ccccc1F ?
Rin1-Abl PPI inh: -1.1; SUMO HTRF inh: 24.6; PAD4 inh: 2.5; GSTO1 inh: -0.9; Apaf1 inhib: -7.3; UBC13 polyUb: 8.1

How did CC(=O)c1ccc(NC(=O)CSc2nc(=O)n(CCN3CCOCC3)c3c2CCC3)cc1 do in these assays?
Rin1-Abl PPI inh: 2.9; PAD4 inh: 2.5; GSTO1 inh: -3.1; Apaf1 inhib: 0.6; UBC13 polyUb: -4.5

Results for CCC(Sc1nc(-c2cccc(OC)c2)c(C#N)c(=O)[nH]1)C(=O)Nc1nnc(C(C)C)s1 (centres undefined) ?
Rin1-Abl PPI inh: -0.6; SUMO HTRF inh: -1.3; PAD4 inh: 0.8; GSTO1 inh: 50.3*; Apaf1 inhib: 11.2; UBC13 polyUb: -1.1; GSTO1 confirm: 62.0*

How did CN1c2ccccc2C(C)(C)C12C=Nc1c(ccc3ccccc13)O2 (centres undefined) do in these assays?
Rin1-Abl PPI inh: -1.7; SUMO HTRF inh: 41.6; PAD4 inh: -1.0; GSTO1 inh: 90.3*; Apaf1 inhib: 25.8; UBC13 polyUb: -0.5; GSTO1 confirm: 5.5

Results for Cc1ccc(C)c(NC(=O)C2CC3CCC2C3)c1 (centres undefined) ?
Rin1-Abl PPI inh: 0.3; SUMO HTRF inh: 0.3; PAD4 inh: -8.7; GSTO1 inh: -2.3; Apaf1 inhib: -2.4; UBC13 polyUb: -6.4

What do the screens show for `COc1c(O)cc2c(c1O)[C@@H]1O[C@H](CO)[C@@H](O)[C@H](O)[C@H]1OC2=O`?
Rin1-Abl PPI inh: 3.8; SUMO HTRF inh: 3.2; PAD4 inh: 0.3; GSTO1 inh: 3.5; Apaf1 inhib: -3.7; UBC13 polyUb: 3.3

What do the screens show for `COc1cccc(C(=O)NNC(=O)c2ccc3ccccc3c2O)c1`?
Rin1-Abl PPI inh: -4.8; PAD4 inh: 3.6; GSTO1 inh: 45.4*; Apaf1 inhib: 6.7; UBC13 polyUb: 1.5; GSTO1 confirm: 3.7

What do the screens show for `COc1ccc(S(=O)(=O)Nc2ccc3c(c2)CCC3)cc1`?
Rin1-Abl PPI inh: 6.0; SUMO HTRF inh: -26.6; PAD4 inh: -0.3; GSTO1 inh: 12.6; Apaf1 inhib: 7.1; UBC13 polyUb: 1.4

What do the screens show for `O=P(Cc1ccccc1)(Cc1ccccc1)c1ccccc1`?
Rin1-Abl PPI inh: 0.4

How did Oc1ccc(C=NNC(=S)Nc2ccccc2)nc1 do in these assays?
Rin1-Abl PPI inh: -6.8

Results for O=C1Nc2ccccc2/C1=N\N=C\c1ccc(O)c(O)c1 ?
Rin1-Abl PPI inh: 7.6; SUMO HTRF inh: 17.8; PAD4 inh: 2.3; GSTO1 inh: 68.6*; Apaf1 inhib: 8.5; UBC13 polyUb: -152.0; GSTO1 confirm: 10.9

How did CCc1n[nH]c(=S)n1/N=C/c1c(O)ccc2ccccc12 do in these assays?
Rin1-Abl PPI inh: -2.5; SUMO HTRF inh: -9.7; PAD4 inh: -0.6; GSTO1 inh: 37.8*; Apaf1 inhib: -7.1; UBC13 polyUb: -1.8; GSTO1 confirm: 7.7

What do the screens show for `O=C(COC(=O)c1ccc([N+](=O)[O-])s1)NC(=O)NCc1ccccc1`?
Rin1-Abl PPI inh: -2.6; SUMO HTRF inh: -9.7; PAD4 inh: -3.3; GSTO1 inh: 50.6*; Apaf1 inhib: 33.0; UBC13 polyUb: -3.2; GSTO1 confirm: 16.8

How did O=P(O)(Cc1ccccc1)Cc1ccccc1 do in these assays?
Rin1-Abl PPI inh: 0.7; SUMO HTRF inh: 5.6; PAD4 inh: 0.6; GSTO1 inh: 46.6*; Apaf1 inhib: 0.2; UBC13 polyUb: -8.8; GSTO1 confirm: 3.4
